Assay results taken from PMC6506440 (Scientific Reports, 2013).
Where a SMILES comes first, the peptide text is derived from it.

Key:
[1] = Circular dichroism, percentage helicity; type: physicochemical; settings: Percentage helicity derived using circular dichroism, peptide free in solution
Summary of the method: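 Peptides were N-terminally acetylated and C-terminally amidated, and HPLC-purified to >90% purity. Stapled variants carried an (i, i + 3) hydrocarbon linkage. Percentage helicity was derived from circular dichroism spectra.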

Full-length human eIF4E [2] = target: T1, Full-length human eIF4E (human, UniProt P06730 1-217); experiment: fluorescence polarisation
Full-length human eIF4E [3] = target: T1, Full-length human eIF4E; experiment: SPR
Full-length human eIF4E [4] = target: T1, Full-length human eIF4E; experiment: fluorescence polarisation; remark: listed apart in the source

T1 sequence (P06730 whole entry): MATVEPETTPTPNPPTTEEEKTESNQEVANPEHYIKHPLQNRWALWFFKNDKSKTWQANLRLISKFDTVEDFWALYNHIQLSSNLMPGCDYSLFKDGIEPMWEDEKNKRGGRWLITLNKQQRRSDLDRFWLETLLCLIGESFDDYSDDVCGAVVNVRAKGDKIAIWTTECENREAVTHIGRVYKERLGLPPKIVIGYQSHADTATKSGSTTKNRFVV

## CC(=O)N[C@@H](CCCCN)C(=O)N[C@@H](CCCCN)C(=O)N[C@@H](CCCNC(=N)N)C(=O)N[C@@H](Cc1ccc(O)cc1)C(=O)N[C@@H](CO)C(=O)N[C@@H](CCCNC(=N)N)C(=O)N[C@@H](CCC(=O)O)C(=O)N[C@@H](Cc1ccccc1)C(=O)N[C@@H](CC(C)C)C(=O)N[C@@H](CC(C)C)C(=O)NCC(=O)N[C@@H](Cc1ccccc1)C(N)=O [eIF4G^D5S] (Ac-KKRYSREFLLGF-NH2)
[1]
  Helicity: 0%

## Ac-KKRYSREFLLGF-NH2 [eIF4G^D5S peptide]
Full-length human eIF4E [2]
  Kd: 195 ± 12.1 nM
Full-length human eIF4E [3]
  Kd: 99.9 ± 6.2 nM

## Ac-KKRYSRDFLLALQK(FAM)-NH2 [FAM labeled tracer peptide (KKRYSRDFLLALQK-(FAM))]
Full-length human eIF4E [4]
  binding result: binds
